In paper PMC8428831 (Plant Biotechnology Journal, 2021):

How the values were obtained:
[1] = molecular target: T1, CgS (Arabidopsis thaliana, UniProt P55217); assay: Micro Scale Thermophoresis; format: binding
T1 sequence (P55217 69-563): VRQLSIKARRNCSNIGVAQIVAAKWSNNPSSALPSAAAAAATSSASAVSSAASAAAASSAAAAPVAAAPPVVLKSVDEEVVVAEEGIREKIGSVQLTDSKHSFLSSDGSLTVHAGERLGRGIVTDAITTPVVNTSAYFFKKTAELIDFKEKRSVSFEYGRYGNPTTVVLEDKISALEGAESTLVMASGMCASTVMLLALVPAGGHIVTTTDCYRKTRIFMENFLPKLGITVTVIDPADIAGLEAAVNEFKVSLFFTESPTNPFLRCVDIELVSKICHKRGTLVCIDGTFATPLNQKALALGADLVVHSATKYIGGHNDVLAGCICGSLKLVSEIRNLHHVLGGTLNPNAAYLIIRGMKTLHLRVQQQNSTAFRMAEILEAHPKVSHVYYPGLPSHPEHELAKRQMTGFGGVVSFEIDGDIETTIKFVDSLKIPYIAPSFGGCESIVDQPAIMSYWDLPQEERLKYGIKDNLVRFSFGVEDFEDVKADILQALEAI
Outline: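 Purified recombinant AtCgS labelled with an amine-reactive fluorophore, 100 nM per capillary. Incubated with a dilution series of test compound and measured by microscale thermophoresis (Monolith NT.115). Baseline normalised to the mean of the three lowest concentrations. Signal fitted to a single-site binding model to give Kd.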

[2] = tested on: methionine auxotroph E. coli transformed with AtCgS; format: cell-based; details: for Bacterial growth with external methionine / Bacterial growth without external methionine: 50 µM compound, M9 minimal media; for Bacterial growth with external methionine: methionine 40 mg/L; for Bacterial growth without external methionine: no methionine
Outline: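 Methionine-auxotroph E. coli LE392 carrying pQE-30–AtCgS grown in M9 minimal medium with IPTG, with or without 40 mg/L methionine. Test compound at 50 µM final, or a concentration series, from a 50 mM DMSO stock; DMSO-only controls (0.1%). OD600 read every 20 min for about 1000 min at 37 °C with orbital shaking. Curve slopes from a linear fit; slope ratio versus DMSO, in duplicate.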

Row | SMILES | Kd [1] [µM] | Bacterial growth with external methionine [2] | Bacterial growth without external methionine [2] | Bacterial growth curves, dose–response without external methionine ([2]; variable concentrations, M9, no methionine) | Bacterial growth curves, dose–response with external methionine ([2]; variable concentrations, M9, with methionine)
1 | Cc1cc(O)nc(-c2cccc(NC(=O)c3c(O)cccc3F)c2)n1 [CGSI‐1, 2‐fluoro‐6‐hydroxy‐N‐(3‐(4‐hydroxy‐6‐methylpyrimidin‐2‐yl)phenyl)benzamide] | 29.4 | not active in its presence | active in the absence of methionine | clear dose–response behaviour | no effect
2 | C#CCC(N)C(=O)O (stereo not shown) [PAG, propargyl‐glycine, reference compound] |  | the cells grew in the presence of PAG | significantly inhibits cell growth |  | 
